# Compound activity from PubChem BioAssay.
# A selection: hits, their analogues and other compounds. The true share with any hit is near 9%.
# D1 mod – D1 dopamine receptor (human) allosteric modulation | P21728 | B-score at 10 µM | HEK293 D1, CRE-luciferase, dopamine EC30 potentiation; actives deviate in either direction | 58,000 compounds, 5.9% hits;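 active means luminescence count or its row- and column-corrected plate score outside the 99.7% band of the plate's sample wells, on either side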
# M1 agonist – activates the M1 muscarinic receptor; CHO-M1 cells, Fluo-4 calcium fluorescence, agonist mode; hits give high values; B-score at 10 µM; 64,000 compounds, 3% hits; AID 626;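 active means fluorescence rise, raw or as B-score row- and column-corrected plate score, outside the 99.7% band of its plate's samples, either direction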
# M1 antag – M1 muscarinic receptor (rat) antagonism; CHO-M1 cells, Fluo-4 calcium, ACh EC80 antagonist mode; hits give low values; B-score at 10 µM; 64,000 compounds, 3.4% hits; P08482;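 active means calcium fluorescence response, raw or row-and-column corrected B-score, differing from the plate sample mean either way at a set confidence level, mostly lower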
# AP complement – alternative pathway complement inhibition, orthogonal assay. Human serum alternative complement pathway, LPS-coated ELISA, C3 deposition; tested in compound mixtures. inhibition, % at 5 µM. 62,000 compounds, 0.08% hits. AID 1235;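 active means inhibition above 30% in each of the two pooled mixtures holding the compound, so the lower value exceeds 30%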;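 further: 0% = serum in Mg-EGTA without compound and 100% = EDTA serum blank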
#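 Assay system: human serum alternative complement pathway, C3 deposition on LPS-coated wells; Dosing: 5 µM per compound in ten-compound mixtures; Detection: Anti-C3 ELISA, OD 450 nm; Buffer or medium: Mg2+-EGTA GVB++ buffer containing human serum at 1:15 dilution; Timing: 1 h at 37 °C; Replication: two different pools per compound.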
# mHtt clearance – mutant huntingtin protein clearance. HeLa Exon1htt(103Q)mCFP, aggregate imaging; zero = plate's median compound well. AID 853. inhibition, % at 1.5 µM. 47,000 compounds, 0.42% hits;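 active means inhibition of aggregate fluorescence above about 70%, also judged a hit by eye on the cell image, limit read from the data, passing the limit was not always enough; inconclusive means no rule stated for this call; inactive means not judged a hit on image review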;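 further: cells exposed to compound for three days before fixation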
# M1 ag confirm – rat M1 muscarinic agonism, confirmation. shares compounds with M1 agonist. CHO-M1 cells, Fluo-4 calcium fluorescence, agonist mode; actives lie on both sides. fluorescence change (max-min) at 10 µM. 1,700 compounds, 19% hits. AID 1488;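 active means fluorescence change differs from the solvent-only DMSO control mean at a set confidence level in both duplicate runs; inconclusive means differs from solvent-only control mean in just one of two runs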;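 further: an EC20 dose of acetylcholine follows compound addition during the same imaging run; raw fluorescence intensity difference in instrument units with no normalization to controls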
# M4 ag counter – activates rat M4 receptor in counter-screen for M1 agonists | shares compounds with M1 agonist | CHO M4/Gqi5 cells, Fluo-4 calcium fluorescence, agonist mode; actives lie on both sides | fluorescence change (max-min) at 10 µM | 1,700 compounds, 9% hits | AID 1741;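 active means fluorescence change differing from the plate's solvent-only control wells at 99.7% confidence in both duplicates, whether higher or lower; inconclusive means differs from solvent controls in only one of two duplicates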
# Target sequence (P08485 whole entry, looked up): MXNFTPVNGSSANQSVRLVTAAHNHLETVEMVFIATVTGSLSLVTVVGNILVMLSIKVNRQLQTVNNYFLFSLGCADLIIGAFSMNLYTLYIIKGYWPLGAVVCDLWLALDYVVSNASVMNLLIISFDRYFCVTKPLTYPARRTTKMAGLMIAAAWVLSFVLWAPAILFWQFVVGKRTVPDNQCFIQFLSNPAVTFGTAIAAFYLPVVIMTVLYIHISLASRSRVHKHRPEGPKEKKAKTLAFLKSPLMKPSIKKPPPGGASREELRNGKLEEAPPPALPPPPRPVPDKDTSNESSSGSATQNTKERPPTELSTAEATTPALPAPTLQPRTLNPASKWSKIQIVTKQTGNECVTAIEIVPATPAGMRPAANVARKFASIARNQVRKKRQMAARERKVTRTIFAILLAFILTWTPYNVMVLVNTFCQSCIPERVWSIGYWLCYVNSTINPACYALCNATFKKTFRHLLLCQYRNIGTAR
# * hit, by the source's call; ? = inconclusive; · = no result shown.
SMILES,D1 mod,M1 agonist,M1 antag,AP complement,mHtt clearance,M1 ag confirm,M4 ag counter
Cn1c(=O)n(C)c2cc(S(=O)(=O)NCCc3ccccc3)ccc21,-0.42,-3*,-0.25,16,·,-16,?
COCCCn1c(SCC(=O)n2c(C)c(C)c3ccccc32)nnc1-c1ccoc1C,-1.1,0.51,0.64,-7,-76,·,·
O=C(Nc1cccnc1)c1ccc(Cl)c(S(=O)(=O)N2CCCCCC2)c1,0.069,2.4*,-0.23,-5,·,?,-48
CCc1nnc(NC(=O)CCC(=O)NC2CCCCC2)s1,-0.25,-0.82,0.21,11,·,·,·
Cc1ccc(C2CC(c3ccco3)n3nc(N)nc3N2)cc1 (centres undefined),·,0.42,-0.1,20,-196,·,·
Fc1ccccc1N1CCN(c2nc3ccccc3n3nnnc23)CC1,-0.45,12*,0.16,16,·,?,35
CCOc1ccc(NC(=O)c2nnn(CC(=O)Nc3ccccc3OCC)c2N)cc1,0.81,-0.14,0.094,13,21,·,·
CCOc1cc(C2C(C#N)=C(N)OC(C)=C2C(C)=O)cc(Br)c1O (centres undefined),0.32,23*,-0.027,15,·,180*,170*
O=c1oc2c3c4c(cc2c(C(F)(F)F)c1CCN1CCOCC1)CCCN4CCC3,·,277*,-2.9*,·,·,1525*,1404*
CC1Cc2ccccc2N1C(=O)c1cc2c(=O)n3ccccc3nc2n1C (centres undefined),-2.1,8.4*,-0.58,0,·,-6.4,-12
CC1(C)NC(=O)N(CCCSc2ccc(Cl)cc2)C1=O,-0.45,0.092,0.79,4,·,·,·
O=C1CC(NCc2ccc3c(c2)OCO3)C(=O)N1CCc1ccccc1 (centres undefined),0.096,·,·,14,·,·,·
COc1ccc(C)cc1NC(=O)C1CC(=O)OC12CCCCC2 (centres undefined),-0.25,-0.32,0.44,-1,·,·,·
CCN(CC)P1(=O)OC(c2cc(OC)c(OC)c(OC)c2)=Nc2c1c(C)nn2-c1ccccc1 (centres undefined),0.25,4.4*,0.43,3,·,7,-33
N#Cc1c(N)sc(=S)c2c1CCN(Cc1ccccc1)C2,-0.29,-0.63,-1.6,11,·,·,·
CCOC(=O)c1cnc(SCC(=O)Nc2nc(C)c(C)s2)nc1N,1.1,0.016,-0.23,23,-3,·,·
Cn1c(C(=O)N2CCc3ccccc3C2)cc2c(=O)n3ccccc3nc21,2.9,2.1,0.46,9,·,·,·
O=C(NC1CCCCCC1)c1cc2n(n1)C(C(F)(F)F)CC(c1ccco1)N2 (centres undefined),0.46,0.0058,0.095,-2,53,·,·
O=C(CSc1nnc(C2COc3ccccc3O2)o1)N1CCCc2ccccc21 (centres undefined),0.22,2.5*,-1.2,4,·,?,-26
Cc1nn(Cc2ccc(F)cc2)c(C)c1NC(=O)c1noc2c1CCCCC2,0.18,5.9*,0.091,3,·,-6.7,-40
CC1CC(=O)c2cnc(Nc3cccc(C(F)(F)F)c3)nc2C1 (centres undefined),0.39,3*,0.45,0,23,-4.8,0.27
COc1ccc2[nH]c(=O)c(CN(CC3CCCO3)C(=O)Nc3ccc(F)cc3)cc2c1 (centres undefined),-0.22,11*,-4.3*,9,6,-1,-21
Cc1cc(C)nc(N2CCC(C(=O)O)CC2)n1,-0.83,-0.38,0.28,3,19,·,·
N#CC1=C(N)NC(SCC(=O)Nc2ccccc2)=C(C#N)C12CCCC2,-0.56,2.9*,-0.31,1,-24,7.5,-5.3
COc1cc(C2C3=C(CC(C)(C)CC3=O)Nc3c2c(=O)[nH]c(=O)n3Cc2ccccc2)ccc1O (centres undefined),-0.29,-1.6,0.32,0,·,·,·
SMILES,D1 mod,M1 agonist,M1 antag,AP complement,mHtt clearance,M1 ag confirm,M4 ag counter
Cc1c(OC(=O)CNC(=O)OC(C)(C)C)ccc2c3c(c(=O)oc12)CCC3,1.9,2.4*,-0.35,4,·,0.27,-23
COC(=O)CCC(=O)Nc1ccc(NC(C)=O)cc1,-0.84,5.5*,-1.9,7,30,-8.9,-31
Cc1nc2[nH]c(=O)c3c(n2n1)NC1=C(C(=O)CC(C)(C)C1)C3c1ccc(F)cc1 (centres undefined),-0.097,3.8*,0.0033,10,·,9.9,4.3
CS(=O)(=O)N(CCc1ccccc1)CC(=O)N1CCN(c2ccc(F)cc2)CC1,·,·,·,·,-30,·,·
CCOC(=O)C1=C(C)N=c2s/c(=C\c3cccn3C)c(=O)n2C1c1cccc(OC)c1OC (centres undefined),0.66,55*,-0.67,5,·,3.4,76
COc1ccc(OC)c(NC(=O)CSc2nnc(Cn3nnc4ccccc43)n2C)c1,·,·,·,·,-31,·,·
Cc1cc(C)n2nc(SCC(=O)N(C)Cc3ccccc3)nc2n1,·,2.1*,1,-8,·,-18,?
CC(C)OCCCn1c(=N)c(C(N)=S)cc2c(=O)n3ccccc3nc21,·,4*,-0.95,·,-30,-11,?
Cc1ccc(OCc2nnc(SCc3nc4ccccc4[nH]3)n2Cc2ccco2)cc1,·,5.5*,-2.2,8,22,?,-55
O=C(CN1CCN(C2CCCCC2)CC1)NCCC1=CCCCC1,0.35,13*,-0.37,-6,·,94*,-46
COc1ccccc1N1CCN(C(c2cc3ccc(C)cc3[nH]c2=O)c2nnnn2C2CCCC2)CC1 (centres undefined),-0.56,-2.5*,1.3,0,-56,?,-60
CCCCN(CCCC)c1nc2ccccc2nc1C(C#N)C(=O)NCCCOC (centres undefined),1.2,434*,-16*,·,21,2697*,2698*
COC(=O)c1ccccc1NC(=O)Cn1cnc2cc(C)c(C)cc21,-1.5,-2.8*,-0.43,7,20,-3.3,-26
O=C(CSc1nnnn1-c1cccnc1)NCc1cccs1,0.25,-0.36,0.12,-3,·,·,·
Cn1c(=O)c2c(ncn2CC(=O)OCc2ccccc2)n(C)c1=O,-0.42,0.18,0.067,16,22,·,·
COc1ccc(NC(=O)c2cccc(Cn3cc(Br)cn3)c2)cn1,0.047,0.33,-1.4,18,4,·,·
N#Cc1ccccc1OCC(=O)Nc1c(C(=O)C2CC2)oc2ccccc12,1.5,-0.011,0.048,-1,·,·,·
COC(=O)c1c(=O)n(O)c2ccc(OC)cc2[n+]1[O-],-0.018,19*,-0.65,-2,·,117*,96*
CCOC(=O)C1CCCN(c2ncnc3c2cnn3-c2cccc(C)c2)C1 (centres undefined),·,33*,-2.2*,13,·,282*,-27
O=C(Nc1ccc(Cl)cc1)N(C1=NCCC1)c1ccc(OC(F)F)cc1,·,·,·,·,36,·,·
CCCCCCc1c(O)c2ccccc2[nH]c1=O,0.11,13*,-0.66,19,·,-10,-40
CCOC(=O)C1(CCSC)NC(c2ccco2)C2C(=O)N(C)C(=O)C21 (centres undefined),-0.19,0.48,0.24,1,-58,·,·
